The source made the active and inactive calls. No cut-off for these calls is given here.
Key:
Mus musculus [1] = assay: Anticonvulsant activity in ip dosed CF1 mouse assessed as protection against maximal electroshock-induced seizure after 30 mins; assay type: functional; conditions: 0.5 h
In short: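 Adult male albino CF-1 (Carworth Farms No. 1) mice dosed ip under the NINDS ASP; maximal electroshock seizure test. For compounds with sufficient activity, a dose-response curve was run at the time of peak effect (hours).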

Mus musculus [2] = assay: Anticonvulsant activity in ip dosed NMRI mouse assessed as protection against 6 Hz psychomotor seizure after 30 mins; assay type: functional; conditions: 0.5 h; for minimal effective dose: read-out: MED
In short: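 Adult male NMRI mice dosed ip (UCB Pharma). 6 Hz psychomotor seizure model at 44 mA, per Kaminski and co-workers.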

Mus musculus [3] = assay: Antinociceptive activity in ip dosed NMRI mouse assessed as inhibition of formalin-induced neuropathic pain after 30 mins; assay type: functional; conditions: 0.5 h
In short: (§1)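 NMRI mice dosed ip at UCB Pharma, then tested in the formalin model of neuropathic pain. ED50 in mg/kg read 30 min after administration. Single-dose runs report the percentage protected.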

Mus musculus [4] = assay: Anticonvulsant activity in ip dosed NMRI mouse assessed as protection against maximal electroshock-induced seizure after 30 mins; assay type: functional; conditions: 0.5 h
In short: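 Adult male NMRI mice dosed ip (UCB Pharma). MES test run per the Klitgaard procedure. […] Single-dose runs report the percentage of animals protected.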

[5] = Neurotoxicity in ip dosed NMRI mouse assessed as minimal motor impairment after 30 mins; assay type: toxicity, organism-based; conditions: in vivo
In short: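 Adult male NMRI mice dosed ip at UCB Pharma. Neurological toxicity was scored on the rotorod test 30 min after dosing.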

Mus musculus [6] = assay: Anticonvulsant activity in NMRI mouse assessed as protection against subcutaneous pentylenetetrazol-induced seizure at 30 to 300 mg/kg, ip after 0.5 to 4 hrs; assay type: functional, organism-based
[7] = Neurotoxicity in po dosed Sprague-Dawley rat assessed as minimal motor impairment after 30 mins by rotorod test; assay type: toxicity, organism-based; conditions: in vivo
[8] = Neurotoxicity in ip dosed CF1 mouse assessed as minimal motor impairment after 30 mins; assay type: toxicity, organism-based; conditions: in vivo
Mus musculus [9] = species on record: Mus musculus; assay: Protective index, ratio of TD50 for NMRI mouse to ED50 for NMRI mouse formalin-induced neuropathic pain model; assay type: functional
Mus musculus [10] = assay: Antinociceptive activity in NMRI mouse assessed as inhibition of formalin-induced neuropathic pain at 75 mg/kg, ip after 30 mins; assay type: functional; set-up: scale not given: the % may be the effect or the level left; conditions: route intraperitoneal; in short: as §1
Rattus norvegicus [11] = assay: Anticonvulsant activity in po dosed Sprague-Dawley rat assessed as protection against maximal electroshock-induced seizure after 30 mins; assay type: functional; conditions: 0.5 h
Rattus norvegicus [12] = species on record: Rattus norvegicus; assay: Protective index, ratio of TD50 for Sprague-Dawley rat to ED50 for Sprague-Dawley rat by maximal electroshock seizure test; assay type: functional
In short: (§2)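 Protective index computed as rotorod (mice) or behavioral (rats) TD50 divided by MES ED50, both in mg/kg in the same species and route.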

Mus musculus [13] = species on record: Mus musculus; assay: Protective index, ratio of TD50 for NMRI mouse to ED50 for NMRI mouse by maximal electroshock seizure test; assay type: functional; in short: as §2

SMILES	ED50 (Mus musculus [1]) [mg/kg]	ED50 (Mus musculus [3]) [mg/kg]	ED50 (Mus musculus [4]) [mg/kg]	TD50 at 0.5 h [5] [mg/kg]	also measured
CCCC(NC(C)=O)C(=O)NCc1ccccc1 (racemic)	38	–	–	–	–
CSCC[C@@H](N)C(=O)NCc1ccccc1	–	> 76	75	–	minimal effective dose (Mus musculus [2]): 130 mg/kg
CC(=O)NC(CN1CCOCC1)C(=O)NCc1ccccc1 (racemic)	< 100	–	–	300	–
COC[C@@H](NC(C)=O)C(=O)NCc1ccccc1 [LACOSAMIDE]	–	–	–	–	Activity (Mus musculus [6]): inactive; TD50 at 0.5 h [7]: > 500 mg/kg
NC(CO)C(=O)NCc1ccccc1 (racemic)	–	> 62	> 62	–	ED50 (Mus musculus [2]): > 62 mg/kg; TD50 at 0.5 h [8]: > 110 mg/kg; Ratio TD50/ED50 (Mus musculus [9]): >1.8
CCCOCC(N)C(=O)NCc1ccccc1 (racemic)	–	> 130	69	–	ED50 (Mus musculus [2]): > 130 mg/kg
COC[C@H](N)C(=O)NCc1ccccc1	–	–	–	–	Ratio TD50/ED50 (Mus musculus [9]): 0.5
C=CCOCC(N)C(=O)NCc1ccccc1 (racemic)	–	75	45	–	minimal effective dose (Mus musculus [2]): 130 mg/kg; Activity (Mus musculus [10]): 12%
CC(=O)NC(C(=O)NCc1ccccc1)c1ccccn1 (racemic)	11	–	–	–	–
CC(=O)NC(CO)C(=O)NCc1ccccc1 (racemic)	< 100	–	–	< 300	–
CC(=O)N[C@@H](C)C(=O)NCc1ccccc1	–	–	–	840	–
N[C@H](CO)C(=O)NCc1ccccc1	–	> 62	> 62	–	ED50 (Mus musculus [2]): > 62 mg/kg; TD50 at 0.5 h [8]: > 110 mg/kg
CC(=O)NC(C(=O)NCc1ccccc1)c1cccs1 (stereo not drawn)	45	–	–	–	–
N[C@H](Cc1ccccc1)C(=O)NCc1ccccc1	–	> 37	40	–	minimal effective dose (Mus musculus [2]): 81 mg/kg
C[C@@H](N)C(=O)NCc1ccccc1	–	–	–	< 100	Activity (Mus musculus [6]): inactive; ED50 (Rattus norvegicus [11]): 19 mg/kg; Ratio TD50/ED50 (Rattus norvegicus [12]): >1.5; TD50 at 0.5 h [7]: > 30 mg/kg
CCC(NC(C)=O)C(=O)NCc1ccccc1 (racemic)	< 100	–	–	> 300	–
CC(=O)NC(CN)C(=O)NCc1ccccc1 (racemic)	–	–	–	> 100	–
O=C1NC(=O)C(c2ccccc2)(c2ccccc2)N1 [PHENYTOIN]	–	–	–	–	TD50 at 0.5 h [7]: > 3000 mg/kg
NCC(N)C(=O)NCc1ccccc1 (racemic)	–	–	> 68	–	–
CC(=O)N[C@@H](C(=O)NCc1ccccc1)C(C)(C)C	> 300	–	–	> 300	–
CCC[C@@H](N)C(=O)NCc1ccccc1	–	35	21	–	Ratio TD50/ED50 (Mus musculus [13]): 2.8; minimal effective dose (Mus musculus [2]): 66 mg/kg; TD50 at 0.5 h [8]: 57 mg/kg; Ratio TD50/ED50 (Mus musculus [9]): 1.6
COCC(N)C(=O)NCc1ccccc1 (racemic)	84	–	–	290	–
CC(=O)N[C@H](CO)C(=O)NCc1ccccc1	–	–	–	> 500	–
CC(C)(C)[C@@H](N)C(=O)NCc1ccccc1	–	–	–	–	Activity (Mus musculus [6]): inactive; TD50 at 0.5 h [7]: > 500 mg/kg
CC(C)(C)[C@H](N)C(=O)NCc1ccccc1	–	–	–	100	Activity (Mus musculus [6]): inactive; ED50 (Rattus norvegicus [11]): > 30 mg/kg; TD50 at 0.5 h [7]: > 30 mg/kg
CCC[C@H](N)C(=O)NCc1ccccc1	–	100	> 37	–	ED50 (Mus musculus [2]): > 210 mg/kg
